This series concerns MS2 coat protein. In words: apparent Kd, MS2 coat protein; higher = weaker binding; RNA-MaP array; FMN 200 µM where present. A digest of the protocol: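 Apparent Kd: the median of filtered binding-curve fits from single clusters. Designs were transcribed on Illumina sequencing-chip clusters by stalled E. coli RNA polymerase and titrated with SNAP-549-labelled MS2 coat protein from 0.7 or 1.5 nM, doubling to 3 µM, in 100 mM Tris-HCl pH 7.5, 80 mM KCl, 4 mM MgCl2, BSA, DTT, yeast tRNA and Tween-20. Each series ran without and then with constant ligand, and green signal was normalised to red-channel RNA signal and control-cluster median Fmax.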

[1] abbreviates: designed as: ON switch for flavin mononucleotide, no ligand.
Where [2] appears, read: ligand present: flavin mononucleotide, designed as: ON switch for flavin mononucleotide.
Setting [3] is: designed as: OFF switch for flavin mononucleotide, no ligand.
Where [4] appears, read: ligand present: flavin mononucleotide, designed as: OFF switch for flavin mononucleotide.

Take “CGCUGCCACGCAGGAUAUGCAUUGGAUUACAAUGCAGAAGGGCGAUUACAUGAGGAUCACCCAUGUGUCGGCAGUGAAGAAGAG”: the “apparent Kd” value by setting is: under setting [1], 657 nM; under setting [2], 44.9 nM.
Taken in the same sequence, the figures for “AAGUCUGGAUGAGGAUAUCAGCUGUAACUGACGUCGACAUGAGGAUCACCCAUGUUGCUAUAGGGUGAGAAGGCAUUUGGGCAA” were 106 nM and 28.6 nM.
Consider “AGCGGAUUGUAGAAGGGUGACAUGAGGAUCACCCAUGUUCAAAUGCGAUUUACGGUAAUUGAUCCACAGGAUAUACAGUCCGAG”, for which the “apparent Kd” value came out at 905 nM under setting [1] and 178 nM under setting [2].
On to “UCAGGCUUCGAGAAGGACAUGAGGAUCACCCAUGUUAAUAUGUAGCAGCCGUGAGGCUGCAUCAUGUAGGAUAUCGGAGUCUGC”, for which the “apparent Kd” value was determined as 7.02 nM under setting [3] and 18.7 nM under setting [4].
Take “UAGCCCGGCCAGAAGGGAGCUAUACAUGAGGAUCACCCAUGUCACUGACUCAGGAUAUGGCGCGCUUGGUAUAAGUAUUCAUGG”: the “apparent Kd” value runs as follows: under setting [1], 8.36 nM; under setting [2], 5.46 nM.
Taken in the same sequence, the figures for “UGGUACAUGGGAGGAUAUCAUGUAGACACAUGAGGAUCACCCAUGUCGAUGGAGACAUCGGAGAUUGAGAAGGCCCAUGUACCU” were 226 nM and 8.3 nM.
On to “ACCUCACAUGAGGAUCACCCAUGUUAGGAUAUUAAAUAGCGCGCAAAACAGCCCUGUAUGAGAAGGAGCUGGGA”, for which the “apparent Kd” value was 13.6 nM under setting [3] and 14.8 nM under setting [4].
Consider “UAAAUACAUGAGGAUCACCCAUGUCAGGAUAUAUUACGCCCGCCAAGCGAGCGCGUCUAUAGAAGGGACGGUGA”, for which the “apparent Kd” value under setting [3] was determined as 33.3 nM and the “apparent Kd” value under setting [4] was 33.2 nM.
For the sequence “AAAGAGCAAGGAUAUACAUGAGGAUCACCCAUGUAGUACGUGAACCAGGUUUUCCUGAGUAGAAGGUGCAGACA”, the “apparent Kd” value under setting [3] worked out at 36 nM and the “apparent Kd” value under setting [4] stood at 34.3 nM.
In the case of “GGGUGACAUGAGGAUCACCCAUGUCAGGAUAUGAUACUAUGUACUUCGGUACAUAGUAUCAGAAGGGACAUCCC”, the “apparent Kd” value amounted to 48.4 nM under setting [3] and 158 nM under setting [4].
Turning to “GCAUGCGUUCGAGGAUAUCGGUGAGAAACGGAACGAGAAGGCGAUCGAAUGUCUCAUAUUAUGAACAUGAGGAUCACCCAUGUA”, the “apparent Kd” value was 514 nM under setting [1] and 131 nM under setting [2].
Consider “CUUUUGUGAGGAUAUGUGGCUUCGAUCGUGAGAUCGAGGCUACAGAAGGCACAUGAGGAUCACCCAUGUUCCUU”, for which the “apparent Kd” value is, setting by setting: under setting [3], 17.6 nM; under setting [4], 69.7 nM.
For “CAAAACUGAGGAUAUACAUGAGGAUCACCCAUGUCCAAGGUCCUGGGCGGAUGCUGCUGUAGAAGGCGGAAAGA”, the “apparent Kd” value is, setting by setting: under setting [3], 22.4 nM; under setting [4], 32.4 nM.
On to “AUAAUGUGAGGAUAUAUGUAUCACGGUGAUACACCGUGAUGAUAGAAGGUACAUGAGGAUCACCCAUGUAGGGC”, for which the “apparent Kd” value turned out to be 36.6 nM under setting [3] and 72.7 nM under setting [4].
With “GACAGGGAUUCAGGAUAUAUUAGCCGAGGCCGAGUAGAAGGGAAAUCCUGACAUGAGGAUCACCCAUGUCGACCCGCCUUCCUU”, the “apparent Kd” value under setting [1] came out at 50.7 nM and the “apparent Kd” value under setting [2] was 51.9 nM.
Taken in the same sequence, the figures for “UUAAUUUUACAAGGAUAUCUAUUGUUAUUUCGACUUACAUGAGGAUCACCCAUGUUAAUAUAUUUAGAGAAGGUGUAUUUUCAG” were 99.4 nM and 52.4 nM.
Take “ACAUGCAUAGCGAUAUGAUCGAGAGAUCAUGUCGCUUUUAAAAGAAGGACAUGAGGAUCACCCAUGUAGGAUAUGGGAGCAUGA”: the “apparent Kd” value is, setting by setting: under setting [1], 53.4 nM; under setting [2], 13.2 nM.
In the case of “GCUUCGGCUGUGAGGAUAUGGCUUCGGAAAUGAAGUUAGAAGGCACAUGAGGAUCACCCAUGUAAGGUUGAAGU”, the “apparent Kd” value is, setting by setting: under setting [3], 21.7 nM; under setting [4], 17.8 nM.
Taken in the same sequence, the figures for “AGAUAUGAUGCAGGAUAUCUAUCUUGAAUGAGGAGAGAAGGGCAAGCAGAGAGAUAAGCCUUAUUACAUGAGGAUCACCCAUGU” were 10.3 nM and 8.56 nM.
Turning to “AAUUAGGUCACAGGAUAUACAACAACCAAUGCUGUAGAAGGGUGUCACAUACUUAGCUGACAUGAGGAUCACCCAUGUAUCCAC”, the “apparent Kd” value reads like this: under setting [1], 172 nM; under setting [2], 68.2 nM.
Take “GGUACUCAAAGAGUACUUGGUCGAACAUGAGGAUCACCCAUGUAGGAUAUACGAAGCAAGAAGUAGUAGAAGGACGUGUGCAGC”: the “apparent Kd” value turned out to be 12.4 nM under setting [3] and 12.1 nM under setting [4].
On to “GGGCGUGAAGGAUAUACAUGAGGAUCACCCAUGUGGGAGGAGAAUGGUGAGGAGGCUGGUAGAAGGUCAGGAGG”, for which the “apparent Kd” value came out at 47.9 nM under setting [3] and 45.8 nM under setting [4].
Consider “GGGUACAUGGGAGGAUAUCAUGUAAAUACAUGAGGAUCACCCAUGUCGAUGGAGACAUCGGAGAUUGAGAAGGCCGAUGUACCG”, for which the “apparent Kd” value is 21.1 nM under setting [1] and 37.8 nM under setting [2].
In the case of “CCCUACGUUUCGUAGCAGUGUCAUCGAGAAGGCCCUGACAUGAGGAUCACCCAUGUUGUUACAUGGGAGGAUAUCGAUGAUCCC”, the “apparent Kd” value was 18.6 nM under setting [1] and 5.47 nM under setting [2].
“GACACGUGAGGAUAUACAUGAGGAUCACCCAUGUAAGUACACGUGGCUGUUCCUGCAUGUAGAAGGCACGCAUU”: the “apparent Kd” value amounted to 22.8 nM under setting [3] and 17.2 nM under setting [4].
For “AAUUAACACCAGAAGGACAUGAGGAUCACCCAUGUAGGAUAUGGGAGUGGGUCCGUUGGAGUUGGCCCGUCUCUGCGGGCUCGA”, the “apparent Kd” value is, setting by setting: under setting [1], 79.1 nM; under setting [2], 8.95 nM.
For the sequence “CCAUCGAGUGUGAGGAUAUGCUGGUCCUUGGAUCAGCAGAAGGCACAUGAGGAUCACCCAUGUGGAUACGGUGG”, the “apparent Kd” value reads like this: under setting [3], 31 nM; under setting [4], 235 nM.
Taken in the same sequence, the figures for “ACCUGACAUGAGGAUCACCCAUGUGAGGAUAUGUACAUCAGGAAAAAAAAACUGAUGUACAGAAGGCACUUGGG” were 25.4 nM and 37.1 nM.
“UAUUAAUACGAAGGAUAUGGUUACAUGAGGAUCACCCAUGUAUGUAUUUUGAUCUAAUUAUUUAACCAGAAGGUCGAAUAUAAA”: the “apparent Kd” value runs as follows: under setting [3], 35.5 nM; under setting [4], 78.5 nM.
Take “AACGUCGAAGGAUAUACAUGAGGAUCACCCAUGUGGGACCUGUAGUCUCACCCAUCGUGUAGAAGGUUGAGGCA”: the “apparent Kd” value was found to be 32.2 nM under setting [3] and 29.7 nM under setting [4].
Take “ACAUGAGGAUCUCCCAUGUAAAAUUAGGAUAUAUAACUGCACAUGAGGAUCACCCAUGUUUAACCGUAGAAGGGAUAAAUAAUU”: the “apparent Kd” value under setting [2] worked out at 786 nM.
“CCGCAAAUGGAGGAUAUCGUAUCGGAUACGAUACGAGAAGGCUAUACAUGAGGAUCACCCAUGUGUCCUAGCGG”: the “apparent Kd” value under setting [3] is 13.5 nM and the “apparent Kd” value under setting [4] is 18.3 nM.
Regarding “UCACGGGAUUGAGGAUAUAUAUGAAUUUUUUUUAUAGAAGGCAAAAUGUUAGAUUAUUCACUAUACAUGAGGAUCACCCAUGUU”, the “apparent Kd” value by setting is: under setting [3], 26.9 nM; under setting [4], 24.2 nM.
As to “UUGUACCGGUGAGGAUAUUUUUAAUAGAACUUUAUGAUAUACAUGAGGAUCACCCAUGUUACUUUAAAGAAGGCAUCGGAUUAU”, the “apparent Kd” value came out at 18.9 nM under setting [3] and 14.8 nM under setting [4].
As for “GGUCGUCAAGUCAGGAUAUCGUUUAGUCGAUGUAACGAGAAGGGACAUGAGGAUCACCCAUGUCGUCUCAUCAG”, the “apparent Kd” value is 18.9 nM under setting [3] and 24.8 nM under setting [4].
As to “AUUUAGUGAGGAUAUGUGGCUUCGAUCGUGAGAUCGAGGCUACAGAAGGCACAUGAGGAUCACCCAUGUUCCUU”, the “apparent Kd” value under setting [3] amounted to 13.2 nM and the “apparent Kd” value under setting [4] came to 55.9 nM.
Taken in the same sequence, the figures for “UAUAUAUAGUAAGGAUAUGUAUUAAUCUUAUAAACAGAAGGUACUGACAUGAGGAUCACCCAUGUUUUAGUGUGGGCAUGUAGA” were 78.1 nM and 103 nM.
In the case of “AUAUAGAUGGUCAGGAUAUGCUAGUGGUAACAGUAGCAGAAGGGACAUGAGGAUCACCCAUGUGGGUCCUGCUC”, the “apparent Kd” value by setting is: under setting [3], 22.3 nM; under setting [4], 64 nM.
“ACACAUGAGGAUCACCCAUGUAGCUGGCGUCUGCACCAGCCACAGGAUAUACGGCAACACAAGCCGUAGAAGGGUGAUAAACAC”: the “apparent Kd” value by setting is: under setting [1], 67.5 nM; under setting [2], 21.6 nM.
On to “UAUUAUGUUCGAGGAUAUCCGCGAUGCCGACCAGGAGAAGGCGAACAUGAGGAUCACCCAUGUUAUAGAUGACCGGUUACCAAA”, for which the “apparent Kd” value was found to be 23.8 nM under setting [3] and 41.2 nM under setting [4].
On to “GCACUGGAUGUAGGAUAUCAGGACGAUAAGUCCUGAGAAGGACAUGAGGAUCACCCAUGUAACCUCUAACCAGUGCAUAAUAUA”, for which the “apparent Kd” value was 12.6 nM under setting [3] and 23.1 nM under setting [4].
On to “UGGUGGAAGCAGGAUAUGCUAGAAGUGUAGAAUGCAGAAGGGCUAACAUGAGGAUCACCCAUGUAAGAGGUGUU”, for which the “apparent Kd” value by setting is: under setting [3], 319 nM; under setting [4], 237 nM.
Consider “GUUUUUCCUCAUGUACAUGAGGAACAUGAGGAUCACCCAUGUAGAAGGAAUUCCCUUAAAUUAAGUUAGGAUAUACAUAUAUUU”, for which the “apparent Kd” value is, setting by setting: under setting [3], 107 nM; under setting [4], 77.4 nM.
Consider “GUCGGAAACGACAAUGAUAGGACUGAGGAUAUACAUAAGUUAGUCCACACAUGAGGAUCACCCAUGUAGAAGGCAGUCCUAUCU”, for which the “apparent Kd” value by setting is: under setting [3], 29.5 nM; under setting [4], 357 nM.
With “GGUCGUCACAUAUACAUGAGGAUCACCCAUGUAAAAUAACAUGAGGAUAUGGAUCCUAAUUGGAUCCAGAAGGCAUGGACGACC”, the “apparent Kd” value is, setting by setting: under setting [1], 6.29 nM; under setting [2], 5.53 nM.
As for “GUAUGGAGUACAGGAUAUGUAAGUUUUAAGUGUAUUGGUUAUUACUUAAUUACAGAAGGGUAUUACAUGAGGAUCACCCAUGUA”, the “apparent Kd” value was 12.8 nM under setting [1] and 9.5 nM under setting [2].
As for “UGUCGGAGCAGAGGAUAUUACAUGAGGAUCACCCAUGUAUGAACCAAUAGCUGGAAACAGCAAUGUAAGAAGGCUGCUCCGACA”, the “apparent Kd” value is, setting by setting: under setting [3], 37.5 nM; under setting [4], 531 nM.
Taken in the same sequence, the figures for “AACAGCUCGUCAGGAUAUAUAUACUUAUAUUGUAUUUAUGUACAUGAGGAUCACCCAUGUUGUUAGUAGAAGGGACGAGCUGAA” were 7.61 nM and 7.16 nM.

The record behind these values is the EternaBench riboswitch data.
